Compound activity from PubChem.
Compounds with a hit are over-represented: about 3.5% of the library has one in this group of screens.
PGC1a acetyl inh – modulators of PGC1a acetylation. inhibition, % at 15.6 µM. 350,000 compounds, 0.17% hits. U2OS PGC1a acetylation, AlphaScreen anti-acetyl-lysine; with virally co-expressed GCN5 acetyltransferase;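 active = every replicate shows inhibition of at least 40%; inconclusive = mean inhibition at least 40% but some replicate below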;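 note: 0% = neutral control wells and 100% = positive control wells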
PglD inh – PglD (C. jejuni) enzyme inhibition; purified PglD enzyme, DTNB colorimetric CoA detection; inhibition, % at 12.5 µM; 360,000 compounds, 0.098% hits; in the data active = inhibition above about 16%, passing the limit was not always enough; inconclusive = no clear call, values can overlap the other calls
Ecoli rRNA inh – inhibits bacterial ribosomal RNA function over humanized ribosomes; E. coli WT GFP vs humanized-ribosome RFP mutants, fluorescence, 24 h; stronger effect = lower value; DMSO median 0, no signal -100; GFP signal change (wild-type ribosome), % (test concentration not listed); 350,000 compounds, 1.6% hits;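 active = significant combined selectivity score with lowered wild-type GFP, culture density cut under 30%, mutant RFP and density less affected; inactive = any of these conditions unmet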
FN deposition inh – fibronectin deposition inhibition | AH1F fibroblasts, Alexa488-fibronectin deposition fluorescence, overnight | inhibition, % at 12.6 µM | 350,000 compounds, 0.086% hits;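 active = mean inhibition across replicates of 30% or more, regardless of how many single replicates reach that level; inconclusive = mean under 30% yet at least half of replicates reach 30%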;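 note: positive control wells lacked labelled fibronectin entirely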
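Schedule: 1 h cell adhesion before compound, then overnight fibronectin incubation; test system: AH1F fibroblast monolayer depositing Alexa488-labelled fibronectin into matrix; quantity: 10000 AH1F cells per well; probe or stimulus: fluorescent fibronectin at 24 nM final; signal: fluorescence, ex 485 nm, em 525 nm; evaluation: percent inhibition as loss of matrix-bound fibronectin fluorescence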
HIV Env fusion – inhibitors of HIV Env-mediated cell fusion. HeLa-JRFL Env/CEM21 cell fusion, luciferase. inhibition, % at 12.3 µM. 360,000 compounds, 1.1% hits. AID 651610;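 active = mean replicate inhibition score of at least 50 and every replicate individually at or above 50; inconclusive = only one of the two criteria met; inactive = mean below 50 and not all replicates reaching 50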;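 note: 0% = plate neutral controls and 100% = maraviroc near 300 nM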
DENV2 CPE rescue – protects cells from dengue virus 2 cytopathic effect; DENV2-infected cells, cytopathic effect rescue, plate reader; AID 651640; 350,000 compounds, 1.7% hits; CPE inhibition, % at 9.99 µM; in the data active = CPE inhibition above about 20%, passing the limit was not always enough; inconclusive = no clear call, values can overlap the other calls; tested in BHK-21 cells;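 note: 0% = median of neutral control wells and 100% = median of positive control wells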
* marks the source's active call; other numbers are inactive results; ? = inconclusive; nt = not tested or not shown; [ ] = remark or other dose.

SMILES	PGC1a acetyl inh	PglD inh	Ecoli rRNA inh	FN deposition inh	HIV Env fusion	DENV2 CPE rescue
Cc1ccc(S(=O)(=O)N[C@@H]2CC[C@H](CC(=O)NCCCN(C)C)O[C@H]2CO)cc1	-11	nt	5	nt	nt	nt
CCCCN(CC)Cc1ccc(CNC(=O)Nc2ccc(Cl)cc2)o1	-7	nt	6	31*	10	6
COc1ccc(OCCCC(=O)Nc2cccc([N+](=O)[O-])c2)cc1	nt	8	nt	nt	-9	nt
COc1ccc(CCNc2oc(-c3cccc4ccccc34)nc2P(=O)(OC)OC)cc1OC	10	7	-20	3	69*	nt
O=C(Nc1ccc(OCC(F)(F)C(F)F)c(C(F)(F)F)c1)c1ccccc1O	-13	7	nt	6	78*	nt
C[C@@H]1CN([C@H](C)CO)C(=O)c2cc(C#Cc3cccnc3)cnc2O[C@@H]1CN(C)C(=O)CN(C)C	-4	3	1	nt	8[16.7 µM]	35*
Cc1ccc(NC(=S)NC(=O)C2CCCC2)cc1C	2	2	-29	-6	-45	-1
COc1ccc2c(c1)OC[C@H]1[C@H]2N2C(=O)c3cc(OC)c(OC)cc3NC(=O)[C@@]2(C)[C@H]1c1ccccc1	nt	3	12	10	-31	-15
O=C(C[C@H]1CC[C@@H](NC(=O)CC2CC2)[C@H](CO)O1)NCc1ccc(-c2ccccc2)cc1	-7	-3	-6	-6	2[16.7 µM]	1
CCOC(=O)N(C)C[C@@H]1OCc2cnnn2CCCC(=O)N([C@@H](C)CO)C[C@H]1C	-4	-1	1	5	nt	7
C[C@H](CO)N1C[C@H](C)[C@@H](CN(C)C(=O)Nc2ccc(-c3ccccc3)cc2)OCc2ccccc2-c2c(n(C)c3ccccc23)C1=O	10	nt	6	-1	nt	19
CCOc1ccc(N2CC(C(=O)Nc3ccc(S(=O)(=O)N4CCCCC4)cc3)CC2=O)cc1 (stereo not drawn)	nt	-1	12	5	67*	0
Cc1ccc(C(=O)C(C)OC(=O)Cc2c[nH]c3ccccc23)cc1 (stereo not drawn)	nt	2	-15	-1	nt	27*
Cc1[nH]n(-c2ccccc2)c(=O)c1N=Nc1ccc(F)cc1	5	-1	6	3	10	4
CN1CCN(C(=O)C[C@H]2CC[C@H]3[C@@H](COC[C@H](O)CN3C(=O)Nc3cc(Cl)cc(Cl)c3)O2)CC1	2	-3	-37	-14	nt	2
O=C(Cc1ccccc1)N1CC[C@@H]2[C@H]1c1cc(-c3cccc(F)c3)ccc1N[C@@H]2CO	14	2	-47	14	nt	-3
COC(=O)C1=CN(Cc2ccc(F)cc2)C=C(C(=O)OC)C1c1cc(OC)c(OC)c(OC)c1	nt	5	-24*	0	22	14
C[C@@H]1CN([C@@H](C)CO)C(=O)c2ccccc2-c2ccccc2CO[C@@H]1CN(C)Cc1ccccc1C(F)(F)F	-22	nt	1	-25	nt	-3
CCOC(=O)[C@H]1[C@H]2COc3ccccc3[C@@H]2N2C(=O)c3c(C)cc(C)cc3NC(=O)[C@@]12C	49	-7	-8	-9	89*	-15
O=C(O)C[C@H]1C=C[C@@H](NC(=O)CCN2CCCCC2)[C@@H](CO)O1	-5	nt	5	8	nt	97*
COc1ccccc1CC(=O)N1CCN(c2cccc(C(F)(F)F)c2)CC1	-7	-1	nt	-12	66*	nt
CC1=CCC[C@H]2[C@H](C1)C(=O)C[C@@H](C)[C@]2(C)CC/C(=C/CO)CO	-7	4	-9	nt	nt	24*
O=C(OCn1ncc(Br)c(Br)c1=O)c1ccc(F)cc1	?	4	nt	nt	nt	nt
CCS(=O)(=O)N1CCCCN2[C@H](CO)[C@@H](c3ccc(-c4ccc(C#N)cc4)cc3)[C@H]2C1	2	-1	0	nt	nt	13
C=CCN1C(=O)[C@@]2(O[C@@H](CCO)[C@H]([Si](C)(C)c3ccc(OC)cc3)[C@H]2C)c2cc(N3CCCCC3=O)ccc21	-3	2	nt	nt	-4[16.7 µM]	-2
COc1cccc(S(=O)(=O)N2CCCCN3[C@H](CO)[C@H](c4ccc(-c5cccnc5)cc4)[C@H]3C2)c1	2	-4	-4	nt	nt	-9
CSc1nc2ccc(NS(=O)(=O)c3ccc(Br)s3)cc2s1	-7	nt	-44*	12	2	10
C[C@H](CO)N1C[C@H](C)[C@@H](CN(C)Cc2ccc3c(c2)OCO3)Oc2ccc(NC(=O)Cc3cn(C)c4ccccc34)cc2CC1=O	-26	2	4	nt	5[16.7 µM]	-7
